Measurements from different studies.
Compare with care: the assays were run in different laboratories.
Target: NUAK family SNF1-like kinase 1 (NUAK1, Homo sapiens, UniProt O60285)
Residues used in one study (O60285 1-661): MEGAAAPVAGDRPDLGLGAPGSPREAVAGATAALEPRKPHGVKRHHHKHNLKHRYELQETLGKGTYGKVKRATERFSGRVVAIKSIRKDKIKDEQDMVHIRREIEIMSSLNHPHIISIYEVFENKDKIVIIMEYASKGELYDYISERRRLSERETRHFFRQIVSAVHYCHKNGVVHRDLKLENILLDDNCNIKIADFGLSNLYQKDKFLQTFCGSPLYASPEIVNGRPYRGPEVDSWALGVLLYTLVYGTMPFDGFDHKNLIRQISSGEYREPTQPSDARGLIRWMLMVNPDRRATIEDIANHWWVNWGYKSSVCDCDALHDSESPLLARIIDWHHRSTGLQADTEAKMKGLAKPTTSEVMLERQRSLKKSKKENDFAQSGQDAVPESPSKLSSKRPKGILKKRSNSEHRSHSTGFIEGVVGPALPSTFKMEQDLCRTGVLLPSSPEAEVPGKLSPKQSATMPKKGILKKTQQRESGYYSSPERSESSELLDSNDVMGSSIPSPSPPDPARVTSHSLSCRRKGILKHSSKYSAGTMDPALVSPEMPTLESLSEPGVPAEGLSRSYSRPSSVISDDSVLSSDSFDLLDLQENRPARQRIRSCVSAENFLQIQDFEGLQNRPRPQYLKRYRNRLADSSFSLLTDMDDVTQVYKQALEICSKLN

COc1ncc2cc3ccccc3nc2c1C#N
remaining binding (cell-free assay; competition with immobilised ligand; 5 µM): 87%

c1cncc(-c2cccc(Nc3nccc(NC4CCCCC4)n3)c2)c1
remaining binding (binding; competition with immobilised ligand; 10 µM): 16%

CN(CCCC(F)(F)F)c1nccc(-c2cnn3ncccc23)n1
remaining binding (binding; 1 µM): 100%

Cn1cc(Cl)c2c(Oc3c(F)cc(Nc4cc(Cl)nc(N)n4)cc3F)ccnc21
remaining binding (cell-free assay; competition with immobilised ligand; 0.1 µM): 96%

N[C@H]1CCN(c2nccc(-c3cnn4ncccc34)n2)C1
remaining binding (binding; 1 µM): 63%

O=C(NCC1CCOCC1)c1n[nH]cc1NC(=O)c1c(F)cccc1F
remaining binding (binding; competition with immobilised ligand; 1 µM): 100%

COc1cnc(Nc2cccc(S(N)(=O)=O)c2)nc1N1CCN(c2ccccc2)C(=O)C1
remaining binding (binding; competition with immobilised ligand; 1 µM): 86%

CCCCN(CCCC)C(=O)CN1C[C@@H](c2cc(OC)c3c(c2)OCO3)[C@H](C(=O)O)[C@H]1CC(C)(C)CCC
remaining binding (cell-free assay; competition with immobilised ligand; 1 µM): 82.4%

Cc1cnc(Nc2ccc(C(=O)N3CCC(N4CCCC4)CC3)cc2)nc1-c1cc2ccccc2s1
remaining binding (binding; competition with immobilised ligand; 1 µM): 2.7%

c1cnn2ncc(-c3ccnc(N4CCC45COC5)n3)c2c1
remaining binding (binding; 1 µM): 100%

O=C(c1ccc(Nc2ncc(Cl)c(-c3ccc(Cl)s3)n2)cc1)N1CCC(N2CCCC2)CC1
remaining binding (binding; competition with immobilised ligand; 1 µM): 0.65%

COc1ccnn2ncc(-c3ccnc(N(C)C)n3)c12
remaining binding (binding; 1 µM): 82%

CC(=O)N1CCC(c2ccc(C(=O)NC3=NCCN3)cc2C(F)(F)F)CC1
remaining binding (cell-free assay; competition with immobilised ligand; 1 µM): 98%

C[C@@H]1CCN(c2nccc(-c3cnn4ncccc34)n2)C1
remaining binding (binding; 1 µM): 93%

CNCc1ccccc1-c1csc([C@H](C)Nc2nc(C)nc3cc(OC)c(OC)cc23)c1
remaining binding (cell-free assay; competition with immobilised ligand; 1 µM): 90%

COc1cnc(Nc2cccc(S(N)(=O)=O)c2)nc1N1CCN(c2ccccc2)CC1
remaining binding (binding; competition with immobilised ligand; 1 µM): 82%

CCC(=N\O)/C(C)=C/c1ccc(F)cc1
remaining binding (cell-free assay; competition with immobilised ligand; 1 µM): 100%

O=C(NCCCN1CCOCC1)c1ccc(Nc2nccc(-c3cc4ccccc4s3)n2)cc1
remaining binding (binding; competition with immobilised ligand; 1 µM): 13%

CN(C)c1nccc(-c2cnn3ncccc23)n1
remaining binding (binding; 1 µM): 97%
